The values below come from ChEMBL document CHEMBL1133629, “Cholic acid derivatives as 1,2,4,5-tetraoxane carriers: structure and antimalarial and antiproliferative activity” (J Med Chem, 2000).

Where only a bound is given, the exact number is not on record here.

What is called IC50 is the midpoint of a concentration-inhibition curve. A higher IC50 goes with a need for much substance. A word on the GI50: it is the concentration that inhibits growth by half. As a reminder, the EC50 is the concentration giving half of the maximal effect. Low values mean greater potency, high ones weaker potency.

Experiment [1] deals with Plasmodium falciparum. Nature of the experiment: Antimalarial activity against Plasmodium falciparum African D6. In kind it is functional, organism-based. Summed up: (§1)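 P. falciparum clones in human erythrocytes at 0.2% parasitemia and 1% hematocrit, in RPMI-1640 without folate or PABA plus 10% heat-inactivated human plasma. Compounds were diluted 2-fold 11 times ([…] range). Incubation was at 37 °C under 5% CO2/5% O2/90% N2, with [3H]hypoxanthine added at 42 h and 24 h further (66 h total). Cells were freeze-lysed, harvested and scintillation-counted; IC50 by nonlinear logistic dose-response fit.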

The subject of the next experiment is HeLa. Briefly: Antiproliferative activity in HeLa cells of Human cervix carcinoma. Format: functional, cell-based. Summed up: (§2)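 Cells were maintained as monolayers at 37 °C, 5% CO2, in RPMI-1640 with 10% heat-inactivated FBS, 25 mM Hepes, pH 7.2. They were seeded at 2000 cells/well in triplicate, and five concentrations were added 20 h later from 8 mM DMSO stocks; DMSO-only controls. MTT was added at 72 h for 4 h, then SDS/HCl, with OD570 read the next day. Blank-corrected survival vs control; IC50 = 50% survival inhibition.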

Experiment [2] in a line: Antiproliferative activity in Fem-X of Human melanoma. In kind it is functional. Summed up:
as §2

The subject of experiment [3] is Plasmodium falciparum. Nature of the experiment: Antimalarial activity in Plasmodium falciparum Indochina W2. In kind it is functional, organism-based. Summed up: as §1
For a further experiment, the system named is CCRF-CEM. Nature of the experiment: Antiproliferative activity as Growth inhibition in CCRF-CEM Leukemia cell line. In kind it is functional. The following applies: Homo sapiens. The essentials: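 NCI 60-cell-line screen: 48-h continuous drug exposure, growth measured by sulforhodamine B protein assay. GI50 is the interpolated concentration giving +50 percentage growth.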

The nature of experiment [4]: Selectivity, ratio of PHA-stimulated PBMC to D6 clone. Format: functional.
Experiment [5] is described as follows: Selectivity, ratio of PHA-stimulated PBMC to PBMC. Format: functional.
The nature of experiment [6]: Cytotoxic activity against phytohemagglutininin (PHA)-stimulated peripheral blood mononuclear cells (PBMC) inhibition. Format: functional. The following applies: Homo sapiens; read-out: Cytotoxicity IC50. Summed up:
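PBMC were isolated from heparinized blood of three healthy volunteers by density-gradient centrifugation and seeded at 100 000 cells/well in RPMI-based medium. Stimulated cultures received PHA at 5 µg/mL final; non-stimulated cultures received none. Compound dilutions were added 2 h later in triplicate, with medium-only controls. IC50 was determined for each donor.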

In another experiment the test system is FM3A. Nature of the experiment: Antiproliferative activity in Mouse mammary tumor FM3A. Format: functional, cell-based.
In experiment [7] the test system is Plasmodium falciparum. Nature of the experiment: Antimalarial activity in Plasmodium falciparum FCR3. Format: functional, organism-based.

On to `COC(=O)CCC(C)[C@H]1CC[C@H]2[C@@H]3[C@H](OC(C)=O)C[C@@H]4C[C@]5(CC[C@]4(C)[C@H]3C[C@H](OC(C)=O)[C@]12C)OO[C@]1(CC[C@@]2(C)[C@H](C[C@@H](OC(C)=O)[C@@H]3[C@@H]2C[C@H](OC(C)=O)[C@]2(C)[C@@H](C(C)CCC(=O)OC)CC[C@@H]32)C1)OO5` (some centres not stated), for which the IC50 with Plasmodium falciparum [1] was greater than 96 nM; in the experiment with HeLa (Homo sapiens, HeLa), 20500 nM; in [2] it was 19500 nM; in the experiment on Plasmodium falciparum [3] it was greater than 96 nM.

Regarding `CC(=O)O[C@H]1C[C@H]2[C@@H]([C@H](OC(C)=O)C[C@@H]3C[C@]4(CC[C@@]32C)OO[C@]2(CC[C@@]3(C)[C@H](C[C@@H](OC(C)=O)[C@@H]5[C@@H]3C[C@H](OC(C)=O)[C@]3(C)[C@@H](C(C)CCC(N)=O)CC[C@@H]53)C2)OO4)[C@@H]2CC[C@H](C(C)CCC(N)=O)[C@@]12C` (some centres not stated), the IC50 was found to be 129 nM in the experiment with Plasmodium falciparum [1]; 6000 nM in the experiment with HeLa (Homo sapiens, HeLa); 6200 nM in [2]; 59.4 nM in the experiment with Plasmodium falciparum [3].

As to `COC(=O)CCC(C)[C@H]1CC[C@H]2[C@@H]3[C@H](OC(C)=O)C[C@@H]4C[C@]5(CC[C@]4(C)[C@H]3C[C@H](OC(C)=O)[C@]12C)OO[C@@]1(CC[C@@]2(C)[C@H](C[C@@H](OC(C)=O)[C@@H]3[C@@H]2C[C@H](OC(C)=O)[C@]2(C)[C@@H](C(C)CCC(=O)OC)CC[C@@H]32)C1)OO5` (some centres not stated), growth in the experiment on CCRF-CEM was halved (GI50) at 14800 nM. The IC50 is greater than 96 nM in the experiment on Plasmodium falciparum [1]; greater than 29000 nM with HeLa (Homo sapiens, HeLa); greater than 29000 nM in experiment [2]; greater than 96 nM in the experiment on Plasmodium falciparum [3].

`CC(=O)O[C@H]1C[C@H]2[C@@H]([C@H](OC(C)=O)C[C@@H]3C[C@]4(CC[C@@]32C)OO[C@@]2(CC[C@@]3(C)[C@H](C[C@@H](OC(C)=O)[C@@H]5[C@@H]3C[C@H](OC(C)=O)[C@]3(C)[C@@H](C(C)CCC(=O)O)CC[C@@H]53)C2)OO4)[C@@H]2CC[C@H](C(C)CCC(=O)O)[C@@]12C` (some centres not stated): growth in the experiment on CCRF-CEM was halved (GI50) at 1.2 nM. The IC50 in the experiment with Plasmodium falciparum [1] was greater than 99 nM; with HeLa (Homo sapiens, HeLa) it was 5.2 nM; in experiment [2], 4.2 nM; with Plasmodium falciparum [3] it was greater than 99 nM.

Turning to `CCCNC(=O)CCC(C)[C@H]1CC[C@H]2[C@@H]3[C@H](OC(C)=O)C[C@@H]4C[C@]5(CC[C@]4(C)[C@H]3C[C@H](OC(C)=O)[C@]12C)OO[C@@]1(CC[C@@]2(C)[C@H](C[C@@H](OC(C)=O)[C@@H]3[C@@H]2C[C@H](OC(C)=O)[C@]2(C)[C@@H](C(C)CCC(=O)NCCC)CC[C@@H]32)C1)OO5` (some centres not stated), the IC50 turned out to be 9.29 nM in the experiment with Plasmodium falciparum [1]; 33000 nM with HeLa (Homo sapiens, HeLa); 23000 nM in experiment [2]; 60.4 nM in the experiment on Plasmodium falciparum [3]. For the same compound, the Ratio in experiment [4] is 10333; in experiment [5] it was greater than 10700. Moreover, the CC50 in experiment [6] came to 96000 nM.

In the case of `CC(=O)O[C@H]1C[C@H]2[C@@H]([C@H](OC(C)=O)C[C@@H]3C[C@]4(CC[C@@]32C)OO[C@]2(CC[C@@]3(C)[C@H](C[C@@H](OC(C)=O)[C@@H]5[C@@H]3C[C@H](OC(C)=O)[C@]3(C)[C@@H](C(C)CCC(=O)O)CC[C@@H]53)C2)OO4)[C@@H]2CC[C@H](C(C)CCC(=O)O)[C@@]12C` (some centres not stated), the IC50 was greater than 99 nM in the experiment on Plasmodium falciparum [1]; 9.2 nM in the experiment with HeLa (Homo sapiens, HeLa); 7.6 nM in experiment [2]; greater than 99 nM in the experiment on Plasmodium falciparum [3].

`CCCNC(=O)CCC(C)[C@H]1CC[C@H]2[C@@H]3[C@H](OC(C)=O)C[C@@H]4C[C@]5(CC[C@]4(C)[C@H]3C[C@H](OC(C)=O)[C@]12C)OO[C@]1(CC[C@@]2(C)[C@H](C[C@@H](OC(C)=O)[C@@H]3[C@@H]2C[C@H](OC(C)=O)[C@]2(C)[C@@H](C(C)CCC(=O)NCCC)CC[C@@H]32)C1)OO5` (some centres not stated) yielded a GI50 in the experiment on CCRF-CEM of 100 nM. Further, the IC50 with Plasmodium falciparum [1] was found to be 20.1 nM; in the experiment with HeLa (Homo sapiens, HeLa), 166 nM; in experiment [2], 94000 nM; in the experiment with Plasmodium falciparum [3], 30.1 nM. The Ratio in experiment [4] is reported as 12500; in experiment [5] it was greater than 15900. In addition, in experiment [6], the CC50 was determined as 251000 nM.

With `CC(=O)O[C@H]1C[C@H]2[C@@H]([C@H](OC(C)=O)C[C@@H]3C[C@]4(CC[C@@]32C)OO[C@@]2(CC[C@@]3(C)[C@H](C[C@@H](OC(C)=O)[C@@H]5[C@@H]3C[C@H](OC(C)=O)[C@]3(C)[C@@H](C(C)CCC(N)=O)CC[C@@H]53)C2)OO4)[C@@H]2CC[C@H](C(C)CCC(N)=O)[C@@]12C` (some centres not stated), growth in the experiment on CCRF-CEM was halved (GI50) at 970 nM. Also, the IC50 with Plasmodium falciparum [1] amounted to 23.7 nM; in the experiment with HeLa (Homo sapiens, HeLa) it was 3700 nM; in experiment [2] it was 3100 nM; in the experiment on Plasmodium falciparum [3], 18.8 nM.

As for `C[C@@H]1CC[C@H]2[C@@H](C)C(=O)O[C@@H]3O[C@@]4(C)CC[C@@H]1[C@]32OO4` [ARTEMISININ], the results for the EC50 with FM3A and in the experiment on Plasmodium falciparum [7] were 10000 nM and 7.8 nM, respectively. In addition, the IC50 in the experiment on Plasmodium falciparum [1] was 8.6 nM; in the experiment with Plasmodium falciparum [3] it was 7.3 nM.

As for CISPLATIN, in the experiment with HeLa (hela), the IC50 is 3.5 nM.
